From publication PMC10670441 (ACS chemical neuroscience, 2023)

Columns and labels:
DAT [1] = conditions: cited from earlier work; for EC50: DAT releasing agent
DAT [2] = conditions: binding at DAT; cited from earlier work
[3] = molecular target: human dopamine transporter (hDAT) (Homo sapiens, UniProt Q01959); test: Inhibition of APP+ uptake in hDAT-expressing HEK293 cells; format: cell-based; conditions: for DAT Selectivity: SERT IC50 value ÷ DAT IC50 value; for IC50: hDAT, inhibition of APP+ (3 μM) uptake
Summary of the method: (§1)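 Flp-In T-REx HEK293 lines stably carrying hDAT or hSERT, DsRED-transfected, doxycycline-induced (1μg/mL) for three days. Under perfusion in pH 7.3 HEPES-glucose buffer: 10 s buffer, 40 s compound, 30 s APP⁺ (3 μM hDAT; 5 μM hSERT) plus compound. Imaging at ex 460/em 535/50 nm. End-point fluorescence averaged over 30–60 cells per well, one concentration per well, normalised to compound-free wells (≥4 wells/concentration). Dose-response inhibition fit gives IC50.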

[4] = molecular target: human serotonin transporter (hSERT) (Homo sapiens, UniProt P31645); test: Inhibition of APP+ uptake in hSERT-expressing HEK293 cells; format: cell-based; conditions: inhibition of APP+ (5 μM) uptake
Summary of the method: as §1

Sequence of human dopamine transporter (hDAT) (Q01959 whole entry, the tested form may be a part): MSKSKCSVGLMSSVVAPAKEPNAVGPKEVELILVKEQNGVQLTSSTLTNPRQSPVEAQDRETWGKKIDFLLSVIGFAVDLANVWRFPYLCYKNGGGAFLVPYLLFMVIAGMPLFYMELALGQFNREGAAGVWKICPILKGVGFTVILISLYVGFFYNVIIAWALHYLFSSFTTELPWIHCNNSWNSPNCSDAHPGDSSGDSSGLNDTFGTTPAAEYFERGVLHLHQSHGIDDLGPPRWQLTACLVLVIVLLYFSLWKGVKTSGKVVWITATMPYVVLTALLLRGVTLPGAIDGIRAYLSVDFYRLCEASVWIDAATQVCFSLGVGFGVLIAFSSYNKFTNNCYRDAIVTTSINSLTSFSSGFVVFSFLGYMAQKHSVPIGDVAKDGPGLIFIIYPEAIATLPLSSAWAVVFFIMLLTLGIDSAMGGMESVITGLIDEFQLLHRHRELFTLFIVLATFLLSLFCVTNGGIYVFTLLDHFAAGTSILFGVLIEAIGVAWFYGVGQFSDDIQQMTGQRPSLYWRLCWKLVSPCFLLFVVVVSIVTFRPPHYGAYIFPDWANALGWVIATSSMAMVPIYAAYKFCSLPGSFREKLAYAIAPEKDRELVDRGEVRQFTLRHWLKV
Sequence of human serotonin transporter (hSERT) (P31645 whole entry): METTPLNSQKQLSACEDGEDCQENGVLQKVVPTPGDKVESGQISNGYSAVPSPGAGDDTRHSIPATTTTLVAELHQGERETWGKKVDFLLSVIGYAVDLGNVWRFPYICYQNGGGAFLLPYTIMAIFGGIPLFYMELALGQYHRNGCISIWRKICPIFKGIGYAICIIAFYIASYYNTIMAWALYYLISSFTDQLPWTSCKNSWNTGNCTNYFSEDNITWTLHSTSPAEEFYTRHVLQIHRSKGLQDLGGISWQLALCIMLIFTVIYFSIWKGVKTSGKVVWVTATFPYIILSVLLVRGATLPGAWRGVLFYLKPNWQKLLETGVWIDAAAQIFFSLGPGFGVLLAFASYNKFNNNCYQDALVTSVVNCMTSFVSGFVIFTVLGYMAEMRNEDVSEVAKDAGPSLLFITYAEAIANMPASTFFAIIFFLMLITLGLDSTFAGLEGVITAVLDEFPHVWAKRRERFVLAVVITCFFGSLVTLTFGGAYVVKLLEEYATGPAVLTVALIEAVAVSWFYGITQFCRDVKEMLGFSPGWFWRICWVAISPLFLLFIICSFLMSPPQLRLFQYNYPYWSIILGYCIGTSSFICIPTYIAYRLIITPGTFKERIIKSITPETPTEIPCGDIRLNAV

Row | Compound | DAT Selectivity [3] [fold] | IC50 [4] [nM] | IC50 [3] [nM] | also measured
1 | CNC(C)C(=O)c1ccc(OC)cc1 (centres unmarked) [4-OCH3 10] |  |  |  | fold lower potency as a releasing agent than its parent, 10 (DAT [1]; DAT release): 40 fold; SERT versus DAT selectivity (DAT [1]; releasing agent): 4 fold
2 | CNC(C)C(=O)c1ccccc1 (centres unmarked) [Compound 10, methcathinone] |  |  |  | EC50 (DAT [1]): 13.5 nM
3 | CCCC(C(=O)c1ccc(C(F)(F)F)cc1)N1CCCC1 (centres unmarked) [4-CF3 analogue of 2] |  |  |  | fold lower affinity at DAT than 2 (DAT [2]): > 300 fold
4 | CCCCC(C(=O)c1ccc(C)cc1)N1CCCC1.Cl (stereo not drawn) [4-CH3 α-PHP (4)] | 83 |  |  | 
5 | CNC(C)C(=O)c1ccc(C(F)(F)F)cc1 (centres unmarked) [4-CF3 10, 4-CF3 methcathinone] |  |  |  | EC50 (DAT [1]): 2710 nM
6 | CCCCC(C(=O)c1ccc(CC)cc1)N1CCCC1.Cl (stereo not drawn) [4-CH2CH3 α-PHP (6), 1-(4-Ethylphenyl)-2-(pyrrolidin-1-yl)hexanone Hydrochloride] | 40 | 9830 | 247 | 
7 | CCCCC(C(=O)c1ccc(Br)cc1)N1CCCC1.Cl (stereo not drawn) [4-Br α-PHP (8), 1-(4-Bromophenyl)-2-(pyrrolidin-1-yl)hexanone Hydrochloride] | 28 | 3610 | 127 | 
8 | CCCCC(C(=O)c1ccccc1)N1CCCC1 (stereo not drawn) [α-PHP (1), 1-phenyl-2-(pyrrolidin-1-yl)hexanone] | >300 | > 30000 | 97 | 
9 | CCCCC(C(=O)c1ccc(C(F)(F)F)cc1)N1CCCC1.Cl (stereo not drawn) [4-CF3 α-PHP (9), 1-(4-Trifluoromethylphenyl)-2-pyrrolidin-1-yl)hexanone Hydrochloride] |  | 5790 | 7500 | 
10 | CCCCC(C(=O)c1ccc(OC)cc1)N1CCCC1.Cl (stereo not drawn) [4-OCH3 α-PHP (5), 1-(4-Methoxyphenyl)-2-(pyrrolidin-1-yl)hexanone Hydrochloride] | 200 | 15200 | 75 | 
11 | CCCCC(C(=O)c1ccc(Cl)cc1)N1CCCC1.Cl (stereo not drawn) [4-Cl α-PHP (7), 1-(4-Chlorophenyl)-2-(pyrrolidin-1-yl)hexanone Hydrochloride] | 55 | 10100 | 184 | 
12 | CCCCC(C(=O)c1ccc(C(F)(F)F)cc1)N1CCCC1.Cl (stereo not drawn) [4-CF3 α-PHP (9)] | 0.8 |  |  | 
13 | CCCCC(C(=O)c1ccc(C)cc1)N1CCCC1.Cl (stereo not drawn) [4-CH3 α-PHP (4), 1-(4-Methylphenyl)-2-pyrrolidin-1-yl)hexanone Hydrochloride] |  | 10200 | 124 | 
